Among the data in ChEMBL document CHEMBL1159100, “Synthesis and antibacterial activity of benzyl-[3-(benzylamino-methyl)-cyclohexylmethyl]-amine derivatives” (Bioorg Med Chem Lett, 2010) are MIC, Activity and hemolysis values, retold here.

≈ marks a conversion by molar mass, not a printed value.

One data set concerns Staphylococcus aureus. In words: Antimicrobial activity against Staphylococcus aureus after 24 hrs by microdilution assay. The format is functional. The essentials: (§1)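 NCCLS broth microdilution, final 100 µL. Bacteria grown in standard media to exponential phase. Compounds in 5% DMSO serially diluted; ~2–5 × 10^5 cells per well, 37 °C, 24 h, shaking 200 rpm. Growth read spectrophotometrically; percent survival relative to a drug-free 5% DMSO growth control; medium-only sterility control. MIC derived from survival data.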
In general terms: Broth dilution looks for growth in wells or tubes with falling amounts of substance.

The test system of data set [1] is Staphylococcus epidermidis. In words: Antimicrobial activity against Staphylococcus epidermidis after 24 hrs by microdilution assay. The data set is classed as functional. The essentials:
as §1

The test system of a further data set is Escherichia coli. In words: Antimicrobial activity against Escherichia coli after 24 hrs by microdilution assay. The format is functional. The essentials:
as §1

A further data set relates to Pseudomonas aeruginosa. In words: Antimicrobial activity against Pseudomonas aeruginosa after 24 hrs by microdilution assay. The data set is classed as functional. The essentials: as §1
Data set [2] can be described thus: Toxicity in human RBC up to 512 ug/ml. Particulars: erythrocyte. The data set is classed as cell-based. The essentials: (§2)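 Fresh human erythrocytes, 4% v/v in 35 mM phosphate buffer with 150 mM NaCl, incubated with test sample 1 h at 37 °C. After centrifugation, supernatant absorbance read at 414 nm. 0.1% Triton X-100 lysis taken as 100% hemolysis. Tested at concentrations up to 512 µg/mL.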

Data set [3] is described as follows: Toxicity in human RBC assessed as hemolytic activity at 512 ug/ml. The data set is classed as cell-based, Erythrocyte. Particulars: red blood cells (RBC), read-out: Activity. The essentials: as §2

Regarding `Brc1cccc(CNCC2CCCC(CNCc3cccc(Br)c3)C2)c1` (configuration not stated), the minimal inhibitory concentration (MIC) – broadly, the lowest concentration that inhibits growth of the organism – in the data set with Staphylococcus aureus was greater than 250 µg/mL; in data set [1], 0.125 µg/mL (≈ 0.26 µM); against Escherichia coli it was greater than 250 µg/mL; in the data set with Pseudomonas aeruginosa, 0.125 µg/mL (≈ 0.26 µM). Moreover, the Activity entry in data set [2] is on record as “Non-toxic”.
As for `CCCCc1ccc(CNCC2CCCC(CNCc3ccc(CCCC)cc3)C2)cc1` (configuration not stated), the MIC against Staphylococcus aureus amounted to 0.004 µg/mL (≈ 0.0092 µM); in data set [1] it was 0.004 µg/mL (≈ 0.0092 µM); in the data set on Escherichia coli, 0.016 µg/mL (≈ 0.0368 µM); against Pseudomonas aeruginosa, 0.002 µg/mL (≈ 0.0046 µM). The hemolysis at 512 ug/ml in data set [3] was 4%.
For the molecule `Cc1ccccc1CNCC1CCCC(CNCc2ccccc2C)C1` (configuration not stated), the MIC (in the data set with Staphylococcus aureus; in data set [1]; with Escherichia coli; against Pseudomonas aeruginosa) was greater than 250 µg/mL each time. Also, the Activity entry in data set [2] is listed as “Non-toxic”.
As for `c1ccc(CNCC2CCCC(CNCc3ccccc3)C2)cc1` (configuration not stated), the MIC (against Staphylococcus aureus; in data set [1]; with Escherichia coli; in the data set on Pseudomonas aeruginosa) was greater than 250 µg/mL each time.
Consider `Cc1cc(C)cc(CNCC2CCCC(CNCc3cc(C)cc(C)c3)C2)c1` (configuration not stated), for which the MIC was greater than 250 µg/mL against Staphylococcus aureus, 0.25 µg/mL (≈ 0.66 µM) in data set [1], greater than 250 µg/mL against Escherichia coli and 1 µg/mL (≈ 2.64 µM) against Pseudomonas aeruginosa. The Activity entry in data set [2] is “Non-toxic”.
`Clc1cccc(CNCC2CCCC(CNCc3cccc(Cl)c3)C2)c1` (configuration not stated): the minimum inhibitory concentration (MIC) was greater than 250 µg/mL in the data set with Staphylococcus aureus, 0.25 µg/mL (≈ 0.639 µM) in data set [1], greater than 250 µg/mL in the data set with Escherichia coli and 0.125 µg/mL (≈ 0.319 µM) in the data set with Pseudomonas aeruginosa. The Activity result in data set [2] was “Non-toxic”.
For the molecule `Fc1ccc(CNCC2CCCC(CNCc3ccc(F)cc3)C2)cc1` (configuration not stated), the minimal inhibitory concentration (MIC) (against Staphylococcus aureus; in data set [1]; against Escherichia coli; with Pseudomonas aeruginosa) was greater than 250 µg/mL each time.
Consider `Cc1ccc(C)c(CNCC2CCCC(CNCc3cc(C)ccc3C)C2)c1` (configuration not stated), for which the MIC (against Staphylococcus aureus; in data set [1]; against Escherichia coli; in the data set with Pseudomonas aeruginosa) was greater than 250 µg/mL each time.
Regarding `CC(C)(C)c1ccc(CNCC2CCCC(CNCc3ccc(C(C)(C)C)cc3)C2)cc1` (configuration not stated), the minimum inhibitory concentration (MIC) against Staphylococcus aureus was determined as 0.016 µg/mL (≈ 0.0368 µM); in data set [1], 0.008 µg/mL (≈ 0.0184 µM); against Escherichia coli it was 0.002 µg/mL (≈ 0.0046 µM); with Pseudomonas aeruginosa, 0.004 µg/mL (≈ 0.0092 µM). In data set [3], the hemolysis at 512 ug/ml is 4%.
On to `CC(C)c1ccc(CNCC2CCCC(CNCc3ccc(C(C)C)cc3)C2)cc1` (configuration not stated), for which the minimum inhibitory concentration (MIC) in the data set with Staphylococcus aureus was greater than 250 µg/mL; in data set [1] it was 0.125 µg/mL (≈ 0.307 µM); in the data set with Escherichia coli, greater than 250 µg/mL; with Pseudomonas aeruginosa, 0.125 µg/mL (≈ 0.307 µM). Also, the hemolysis at 512 ug/ml in data set [3] was 4%.
On to `Clc1cccc(Cl)c1CNCC1CCCC(CNCc2c(Cl)cccc2Cl)C1` (configuration not stated), for which the MIC (in the data set on Staphylococcus aureus; in data set [1]; with Escherichia coli; with Pseudomonas aeruginosa) was greater than 250 µg/mL in each case. In addition, in data set [2], the Activity result is recorded as “Non-toxic”.
In the case of `Brc1ccc(CNCC2CCCC(CNCc3ccc(Br)cc3)C2)cc1` (configuration not stated), the MIC in the data set with Staphylococcus aureus is greater than 250 µg/mL; in data set [1] it was 0.125 µg/mL (≈ 0.26 µM); in the data set with Escherichia coli, greater than 250 µg/mL; in the data set with Pseudomonas aeruginosa, 0.032 µg/mL (≈ 0.0666 µM). Also, the Activity result in data set [2] is reported as “Non-toxic”.
As to `Cc1cccc(CNCC2CCCC(CNCc3cccc(C)c3)C2)c1` (configuration not stated), the MIC with Staphylococcus aureus is greater than 250 µg/mL; in data set [1], 1 µg/mL (≈ 2.85 µM); against Escherichia coli, greater than 250 µg/mL; against Pseudomonas aeruginosa, 1 µg/mL (≈ 2.85 µM). Besides, the Activity result in data set [2] was “Non-toxic”.
On to `O=[N+]([O-])c1cccc(CNCC2CCCC(CNCc3cccc([N+](=O)[O-])c3)C2)c1` (configuration not stated), for which the MIC in the data set with Staphylococcus aureus is 0.02 µg/mL (≈ 0.0485 µM); in data set [1], greater than 250 µg/mL; in the data set with Escherichia coli, greater than 250 µg/mL; against Pseudomonas aeruginosa it was greater than 250 µg/mL.
Consider `CN(C)[C@@H]1C(O)=C(C(N)=O)C(=O)[C@@]2(O)C(O)=C3C(=O)c4c(O)cccc4[C@@](C)(O)[C@H]3C[C@@H]12` [TETRACYCLINE], for which the MIC in the data set with Staphylococcus aureus amounted to 0.01 µg/mL (≈ 0.0225 µM); in data set [1], 0.02 µg/mL (≈ 0.045 µM); against Escherichia coli, 0.001 µg/mL (≈ 0.00225 µM).
For `Cc1ccc(CNCC2CCCC(CNCc3ccc(C)cc3C)C2)c(C)c1` (configuration not stated), the minimum inhibitory concentration (MIC) (in the data set with Staphylococcus aureus; in data set [1]; against Escherichia coli; against Pseudomonas aeruginosa) was greater than 250 µg/mL throughout.
`CCCc1ccc(CNCC2CCCC(CNCc3ccc(CCC)cc3)C2)cc1` (configuration not stated): the minimum inhibitory concentration (MIC) is greater than 250 µg/mL against Staphylococcus aureus, 0.016 µg/mL (≈ 0.0393 µM) in data set [1], 0.016 µg/mL (≈ 0.0393 µM) in the data set with Escherichia coli and 0.016 µg/mL (≈ 0.0393 µM) against Pseudomonas aeruginosa. In data set [3], the hemolysis at 512 ug/ml is 4%.
As to `Cc1ccc(CNCC2CCCC(CNCc3ccc(C)cc3)C2)cc1` (configuration not stated), the MIC is greater than 250 µg/mL in the data set on Staphylococcus aureus, 1 µg/mL (≈ 2.85 µM) in data set [1], greater than 250 µg/mL with Escherichia coli and 0.5 µg/mL (≈ 1.43 µM) against Pseudomonas aeruginosa. For the same molecule, the Activity entry in data set [2] is listed as “Non-toxic”.
Consider `Clc1ccc(CNCC2CCCC(CNCc3ccc(Cl)cc3)C2)cc1` (configuration not stated), for which the MIC against Staphylococcus aureus is 0.025 µg/mL (≈ 0.0639 µM); in data set [1], 0.065 µg/mL (≈ 0.166 µM); in the data set with Escherichia coli, greater than 250 µg/mL; against Pseudomonas aeruginosa, 0.032 µg/mL (≈ 0.0818 µM). The Activity entry in data set [2] is recorded as “Non-toxic”.
With `Fc1cccc(CNCC2CCCC(CNCc3cccc(F)c3)C2)c1` (configuration not stated), the MIC (in the data set on Staphylococcus aureus; in data set [1]; in the data set with Escherichia coli; against Pseudomonas aeruginosa) was greater than 250 µg/mL throughout.
Consider `Cc1ccc(CNCC2CCCC(CNCc3ccc(C)c(C)c3)C2)cc1C` (configuration not stated), for which the MIC with Staphylococcus aureus is greater than 250 µg/mL; in data set [1], greater than 250 µg/mL; against Escherichia coli it was greater than 250 µg/mL; against Pseudomonas aeruginosa, 0.125 µg/mL (≈ 0.33 µM). In addition, the Activity result in data set [2] is reported as “Non-toxic”.
`CCc1ccc(CNCC2CCCC(CNCc3ccc(CC)cc3)C2)cc1` (configuration not stated): the MIC in the data set on Staphylococcus aureus was greater than 250 µg/mL; in data set [1] it was 0.25 µg/mL (≈ 0.66 µM); against Escherichia coli, greater than 250 µg/mL; in the data set on Pseudomonas aeruginosa, 0.125 µg/mL (≈ 0.33 µM). In addition, in data set [3], the hemolysis at 512 ug/ml is 0.5%.
